# LGR2 antag: inhibitors of bursicon-induced Drosophila LGR2 receptor cAMP signaling; HEK293 LGR2, CRE-luciferase, bursicon-stimulated, 4 h; inhibition, % at 9.99 µM; 380,000 tested, 0.35% active; AID 720647;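 active = drop in luminescence signal, shown as inhibition above about 50% in the replicate tests, limit read from the data, passing the limit was not always enough; inconclusive = probably only some replicates passing the limit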;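 also: agonist challenge used bursicon conditioned medium at about half maximal strength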
# Ecoli rRNA inh: inhibits bacterial ribosomal RNA function over humanized ribosomes. E. coli WT GFP vs humanized-ribosome RFP mutants, fluorescence, 24 h; active compounds read low; DMSO median 0, no signal -100. GFP signal change (wild-type ribosome), % (no concentration beside the values). 350,000 tested, 1.6% active;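 active = significant combined selectivity score with lowered wild-type GFP, culture density cut under 30%, mutant RFP and density less affected; inactive = any of these conditions unmet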
# E-sel inducer: induces E-selectin expression in human endothelial cells. HUVEC E-selectin immunofluorescence imaging; normalized: neutral wells 0, TNF-alpha wells 100. 260,000 tested, 0.37% active. activation, % at 7.58 µM;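 active = mean E-selectin-positive cell signal at least 10% of the positive control, reached in at least 60% of replicates, without over 20% cell loss; inconclusive = no rule given, readout overlaps actives, possibly toxicity-flagged; inactive = the rest, including those meeting only one limit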
# Target sequence (P16581 whole entry, looked up): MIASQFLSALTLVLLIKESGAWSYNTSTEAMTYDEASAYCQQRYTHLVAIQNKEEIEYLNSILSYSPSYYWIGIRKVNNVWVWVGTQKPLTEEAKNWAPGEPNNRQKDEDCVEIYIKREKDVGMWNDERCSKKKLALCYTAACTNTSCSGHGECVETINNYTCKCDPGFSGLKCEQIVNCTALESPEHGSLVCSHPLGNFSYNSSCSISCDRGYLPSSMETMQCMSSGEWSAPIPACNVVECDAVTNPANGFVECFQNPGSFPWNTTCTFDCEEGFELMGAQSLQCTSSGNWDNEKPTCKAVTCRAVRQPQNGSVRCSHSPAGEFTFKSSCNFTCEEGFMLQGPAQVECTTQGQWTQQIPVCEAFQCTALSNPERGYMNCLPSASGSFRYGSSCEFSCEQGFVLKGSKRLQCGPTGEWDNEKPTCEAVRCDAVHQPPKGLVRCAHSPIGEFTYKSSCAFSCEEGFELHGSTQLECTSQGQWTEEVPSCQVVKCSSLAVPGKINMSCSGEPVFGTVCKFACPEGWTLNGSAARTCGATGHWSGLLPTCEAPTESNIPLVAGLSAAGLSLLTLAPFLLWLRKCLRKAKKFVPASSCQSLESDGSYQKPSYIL
#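 Read-out: % PE-positive cells | Test system: HUVEC | Doses: One compound dose added by pin transfer | Buffer or medium: EGM-2 over gelatin coat | Signal: Immunofluorescence imaging | Benchmarks: TNF-alpha, DMSO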
# EWS-Fli inh: blocks EWS/Fli oncoprotein-driven transcription; A673 NR0B1-luciferase reporter, viability-normalised; 350,000 tested, 0.67% active; inhibition, % at 12.6 µM;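 active = mean inhibition of at least 50% after viability correction, with every replicate also passing that limit; inconclusive = mean reaches 50% but only one of two replicates passes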;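 also: firefly luciferase signal divided by Alamar Blue viability fluorescence both relative to DMSO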
# Active calls of the source: *; ? = inconclusive; . = no result given. This is a sample that favours compounds with a hit; in the whole collection about 2.4% have one here.
SMILES,LGR2 antag,Ecoli rRNA inh,E-sel inducer,EWS-Fli inh
CO[C@@H]1CN(C)C(=O)c2ccc(NC(=O)c3ccc(F)cc3)cc2OC[C@@H](C)N(C(=O)c2ccc(F)cc2)C[C@H]1C,2.9,-5.6,2.7,2.2
Nc1ccc(Oc2cc(N)cc(Oc3ccccc3)c2)cc1,-119.1,-20.8*,0.0,-98.4
Brc1ccccc1CN1CCN(Cc2c[nH]c3ccccc23)CC1,3.8,-22.6*,-0.1,45.2
Cc1cccc(CN2CCN(C3CN(Cc4cn(Cc5cccc(Cl)c5)nn4)S(=O)(=O)C3)CC2)c1 (stereo not given),-16.0,-35.8*,1.9,8.5
NC(=O)c1ccc(Nc2nnc(-c3ccc(O)cc3)c3ccccc23)cc1,5.2,-23.4*,4.8,-1.9
Cc1ccccc1N(CC(=O)NC1CCCCC1)C(=O)CNC(=O)c1cccs1,3.7,-1.6,44.9*,6.8
Nc1[nH]c(C(=O)c2ccccc2)c(-c2ccc([N+](=O)[O-])cc2)c1C(=O)NCCc1c[nH]c2ccccc12,23.0,-21.5,0.4,-1.1
C[C@H]1CN([C@@H](C)CO)C(=O)c2cc(NC(=O)CCCCCC(=O)Nc3ccccc3N)ccc2O[C@@H]1CN(C)C(=O)Nc1ccc2c(c1)OCO2,-24.7,-1.4,3.5,-24.0
CCCCOc1ccc(C(=O)NCCN2CCC(n3c(=O)[nH]c4ccccc43)CC2)cc1,-5.1,-44.9*,-0.1,0.9
O=C(C[C@H]1C=C[C@@H](NC(=O)CN2CCOCC2)[C@H](CO)O1)NCCc1ccccc1,33.2,-4.0,-0.1,1.6
CN(CCO)S(=O)(=O)c1ccc2c(c1)C(=NO)c1cc(S(=O)(=O)N(C)CCO)ccc1-2,5.6,-27.1*,0.0,2.4
COc1ccc(NC(=O)Nc2ccc3c(c2)C(=O)N([C@H](C)CO)C[C@H](C)[C@@H](CN(C)C(=O)CCCN(C)C)OCCCC[C@H](C)O3)cc1,11.2,-0.8,-0.1,-11.8
CCC(=O)N1CC2(C1)CN(Cc1ccc(Cl)cc1)[C@@H](CO)c1[nH]c3cc(OC)ccc3c12,11.5,-11.1,-0.8,8.0
CC1Sc2ccc(S(=O)(=O)NCCc3ccccc3)cc2NC1=O (stereo not given),9.5,-30.6,.,.
C[C@H](CO)N1C[C@H](C)[C@@H](CN(C)C(=O)Nc2ccccc2)Oc2c(NS(=O)(=O)c3cccs3)cccc2C1=O,15.5,0.5,0.8,-5.9
Cc1c(CC(=O)O)c(=O)oc2c(C)c3occ(-c4ccc(F)cc4)c3cc12,-4.5,-24.8,.,6.7
CCC(O)(CC)C(=O)N/N=C/c1cc(Br)cc(Br)c1O,16.1,-21.1*,.,8.4
O=C(C1CCCCC1)N1CC[C@@H]2[C@H]1c1cc(C#Cc3ccc(F)cc3)ccc1N[C@@H]2CO,11.8,-0.9,0.0,2.8
C[C@H](CO)N1C[C@H](C)[C@H](CN(C)S(=O)(=O)c2ccc(Cl)cc2)Oc2c(NC(=O)C3CCCCC3)cccc2C1=O,-2.6,-3.5,36.3*,6.4
COC(OC)c1ccc(C#N)c(SCc2ccc(C)cc2)n1,2.8,-29.4*,.,-1.8
COc1ccc(C2=Nn3c(nnc3-c3ccccc3F)SC2)cc1OCC1CC1,-1.5,-14.8,0.2,55.5*
O=C(O)c1cc(NN=C2c3ccccc3-c3ccccc32)ccc1Cl,-2.9,-48.5,.,-4.5
CCCNC(=O)C(=O)Nc1ccc2c(c1)N(S(=O)(=O)c1cccs1)CCC2,6.8,4.2,.,35.2
CCC(=O)N1CC(=O)N2[C@H](C1)[C@H](c1ccc(C#CC(C)C)cc1)[C@@H]2CO,.,0.1,.,.
Fc1ccc(NC(=S)NCCc2ccccn2)cc1,.,.,.,-10.7

# High-throughput results as filed in PubChem.
